Results from ChEMBL document CHEMBL1817548, “Epigenetic profiling of the antitumor natural product psammaplin A and its analogues” (Bioorg Med Chem, 2011).
Active and inactive are the calls of the source. No cut-off for these calls is given here.

Experiments:
[1] = molecular target: Histone deacetylase 1 (Homo sapiens) (UniProt Q13547); experiment: Inhibition of human recombinant GST-tagged HDAC1 expressed in Sf9 cells using Fluor de Lys as substrate at 5 uM after 0.5 hrs by fluorimetry
In short: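 GST-HDAC1 was expressed in Sf9 cells via baculovirus and purified on glutathione beads. Enzyme was incubated with Fluor de Lys acetyl-lysine substrate ±5 µM compound for 0.5 h at 37 °C, followed by developer for 30 min. Fluorescence was read at ex 360/em 460 nm and reported as percent of control activity.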

U-937 [2] = experiment: Cell cycle arrest in human U937 cells assessed as accumulation at G1 phase at 5 uM after 30 hrs by propidium iodide staining based flow cytometry; format: functional
In short: (§1)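 U937 cells in RPMI with 10% FBS and antibiotics, kept at 200,000 cells/mL, exposed to compound at 5 µM (in DMSO). DNA content was read by flow cytometry and phases modelled with ModFit. Values are means of independent duplicates.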

U-937 [3] = experiment: Induction of apoptosis in human U937 cells assessed as caspase 3 activation at 5 uM after 30 hrs by FACS analysis; format: functional
In short: (§2)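 Caspase 3 activity was read in living U937 cells after 5 µM exposure. About 1×10^6 cells were washed twice in cold PBS and loaded 1 h on ice with cell-permeable fluorescent substrate FAM-DEVD-FMK. After washing, cells were analysed by FACS. Runs were in duplicate; values are mean ± SD.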

[4] = molecular target: Histone deacetylase (Homo sapiens) (UniProt Q13547+O15379+Q9UBN7+Q92769+Q9UQL6+Q8WUI4+Q9BY41+Q96DB2+P56524+Q9UKV0+Q969S8); experiment: Inhibition of HDAC1 in human U937 cells assessed a increase in histone H3 acetylation in human U937 cells at 5 uM after 24 hrs by Western blot analysis; format: cell-based; conditions: U-937
In short: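 U937 cells were treated 24 h at 5 µM, then lysed in Triton extraction buffer. Histones were acid-extracted with 0.2 M HCl overnight at 4 °C and protein was quantified by Bradford. 10 µg of histone extract was run on 15% polyacrylamide gels and immunoblotted with pan-acetyl-histone H3 antibody.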

[5] = molecular target: T1, NAD-dependent protein deacetylase sirtuin-1 (Homo sapiens) (UniProt Q96EB6); experiment: Inhibition of recombinant human SIRT1 lysine deacetylase activity at 50 uM after 60 mins by fluorimetry relative to control
T1 sequence (whole entry): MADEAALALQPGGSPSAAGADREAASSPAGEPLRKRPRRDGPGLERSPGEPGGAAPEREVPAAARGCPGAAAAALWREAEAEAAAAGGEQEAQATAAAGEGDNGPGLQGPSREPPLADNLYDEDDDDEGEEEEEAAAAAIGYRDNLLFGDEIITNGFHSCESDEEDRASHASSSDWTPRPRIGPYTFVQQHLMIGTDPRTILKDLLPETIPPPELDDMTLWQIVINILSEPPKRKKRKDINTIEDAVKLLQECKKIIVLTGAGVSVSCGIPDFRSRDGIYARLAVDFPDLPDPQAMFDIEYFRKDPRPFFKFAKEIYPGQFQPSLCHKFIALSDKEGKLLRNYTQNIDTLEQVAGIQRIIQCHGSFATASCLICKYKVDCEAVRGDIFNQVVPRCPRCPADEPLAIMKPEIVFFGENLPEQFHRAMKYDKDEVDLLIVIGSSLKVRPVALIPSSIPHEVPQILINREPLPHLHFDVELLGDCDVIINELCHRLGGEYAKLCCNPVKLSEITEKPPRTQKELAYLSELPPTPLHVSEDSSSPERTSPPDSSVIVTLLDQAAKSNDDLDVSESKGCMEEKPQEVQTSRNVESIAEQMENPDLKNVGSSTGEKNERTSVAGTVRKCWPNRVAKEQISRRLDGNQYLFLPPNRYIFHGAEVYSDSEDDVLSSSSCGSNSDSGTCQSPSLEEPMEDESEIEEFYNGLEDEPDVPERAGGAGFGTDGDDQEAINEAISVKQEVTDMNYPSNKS
In short: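 Human SIRT1 expressed in E. coli BL21 and affinity-purified (1 µg) was reacted with acetylated p53 peptide (aa 379–382), 1 mM DTT and 200 µM NAD⁺, with compound at 50 µM, 60 min at 37 °C. Fluorescence was read at ex 360/em 450 nm. Results are mean and SD of four independent experiments as percent of untreated control.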

[6] = molecular target: CREB-binding protein/Histone acetyltransferase p300 (Homo sapiens) (UniProt Q09472+Q92793); experiment: Inhibition of recombinant human p300/CBP using [3H]-acetyl CoA at 50 uM after 2 hrs by scintillation counting relative to control; format: protein assay
In short: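 CBP fragment (aa 1098–1877) expressed in E. coli BL21 and affinity-purified (1 µg) was incubated in HAT buffer with histone H4 peptide (aa 2–24, 10 µg) and 20 µM acetyl CoA carrying 0.5 µCi/mL [³H]-acetyl CoA, compound at 50 µM, for 2 h at 37 °C. Samples were spotted on P81 paper in triplicate, washed in TCA and acetone, and counted. Output is percent of untreated control.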

U-937 [7] = experiment: Induction of human U937 cell differentiation into granulocytes assessed as expression of CD11c marker on cell membrane at 5 uM after 30 to 40 hrs by PI staining based FACS analysis; format: functional
In short: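 After 5 µM treatment, U937 cells were stained with PE-conjugated anti-CD11c; controls got PE mouse IgG1, 30 min at 4 °C in the dark. Cells were washed and taken up in PBS with propidium iodide (0.25 µg/mL), then read by FACS. Result is percent CD11c-positive/PI-negative cells, mean of independent quadruplicates.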

U-937 [8] = experiment: Induction of apoptosis in human U937 cells assessed as caspase 3 activation at 5 uM after 40 hrs by FACS analysis; format: functional, cell-based; in short: as §2
[9] = Inhibition of HDAC in cell-free system
[10] = Inhibition of DNMT in cell-free system
U-937 [11] = experiment: Cell cycle arrest in human U937 cells assessed as accumulation at G1 phase at 5 uM by propidium iodide staining based flow cytometry; format: functional; conditions: TDE = time-dependent effect; in short: as §1
U-937 [12] = experiment: Cell cycle arrest in human U937 cells assessed as accumulation at G2/M phase at 5 uM after 30 hrs by propidium iodide staining based flow cytometry; format: functional; in short: as §1
U-937 [13] = experiment: Cell cycle arrest in human U937 cells assessed as accumulation at G1 phase at 5 uM after 48 hrs by propidium iodide staining based flow cytometry; format: functional; in short: as §1
U-937 [14] = experiment: Cell cycle arrest in human U937 cells assessed as accumulation at S phase at 5 uM after 48 hrs by propidium iodide staining based flow cytometry; format: functional; in short: as §1
U-937 [15] = experiment: Cell cycle arrest in human U937 cells assessed as accumulation at G2/M phase at 5 uM after 48 hrs by propidium iodide staining based flow cytometry; format: functional; in short: as §1

Chain of Histone deacetylase 1 (Homo sapiens) (Q13547 whole entry): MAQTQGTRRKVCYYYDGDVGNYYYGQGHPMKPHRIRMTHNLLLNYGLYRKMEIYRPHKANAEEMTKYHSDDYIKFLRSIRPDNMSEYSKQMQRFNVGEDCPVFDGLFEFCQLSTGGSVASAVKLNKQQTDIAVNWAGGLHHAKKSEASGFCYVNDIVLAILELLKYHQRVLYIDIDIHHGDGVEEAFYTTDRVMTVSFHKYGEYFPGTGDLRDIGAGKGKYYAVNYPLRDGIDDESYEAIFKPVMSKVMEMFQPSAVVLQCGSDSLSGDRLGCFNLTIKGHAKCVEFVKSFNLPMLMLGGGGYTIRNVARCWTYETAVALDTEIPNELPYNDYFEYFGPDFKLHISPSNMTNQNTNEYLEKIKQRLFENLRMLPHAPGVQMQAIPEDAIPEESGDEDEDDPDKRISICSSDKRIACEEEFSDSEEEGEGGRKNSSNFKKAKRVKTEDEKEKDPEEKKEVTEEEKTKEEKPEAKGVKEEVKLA

SMILES	inhibition [1]	Activity (U-937 [2])	Activity [4]	inhibition [5]	inhibition [6]	also measured
O=C(NCCCCCCNC(=O)/C(Cc1ccc(O)c(Br)c1)=N/O)/C(Cc1ccc(O)c(Br)c1)=N/O	inactive	–	–	–	–	–
O=C(NCCSSCCNC(=O)/C(Cc1ccc(O)c(I)c1)=N/O)/C(Cc1ccc(O)c(I)c1)=N/O	Active	80%	Active	Active	inactive	caspase 3 activation (U-937 [3]): 30%
CSCCNC(=O)/C(Cc1ccc(O)c(Br)c1)=N/O	inactive	–	–	–	–	Activity (U-937 [7]): Active
O=C(NCCCCSSCCCCNC(=O)/C(Cc1ccc(O)c(Br)c1)=N/O)/C(Cc1ccc(O)c(Br)c1)=N/O	inactive	–	–	–	–	–
O=C(CCCCCCC(=O)Nc1ccccc1)NO	–	Active	–	–	–	–
COCCNC(=O)/C(Cc1ccc(O)c(Br)c1)=N/O	inactive	–	–	–	–	–
O=C(CCc1ccc(O)c(Br)c1)NCCSSCCNC(=O)CCc1ccc(O)c(Br)c1	inactive	80%	–	Active	inactive	Activity (U-937 [8]): inactive
Cc1ccc(C(=O)Nc2ccc(S(=O)(=O)O)c3cc(S(=O)(=O)O)cc(S(=O)(=O)O)c23)cc1NC(=O)c1cccc(NC(=O)Nc2cccc(C(=O)Nc3cc(C(=O)Nc4ccc(S(=O)(=O)O)c5cc(S(=O)(=O)O)cc(S(=O)(=O)O)c45)ccc3C)c2)c1	–	–	–	Active	–	–
O=C(NCCSSCCNC(=O)/C(Cc1ccc(O)c(Br)c1)=N/O)/C(Cc1ccc(O)c(Br)c1)=N/O [PSAMMAPLIN A]	Active	60%	–	Active	inactive	IC50 [9]: 4.2 nM; IC50 [10]: 18.6 nM; Activity (U-937 [3]): Active; Activity (U-937 [7]): Active; Activity (U-937 [11]): tde
O=C(NCCSSCCNC(=O)/C(Cc1ccc(O)c(F)c1)=N/O)/C(Cc1ccc(O)c(F)c1)=N/O	Active	80%	Active	Active	inactive	caspase 3 activation (U-937 [3]): 30%
O=C(NCCSSCCNC(=O)/C(Cc1ccc(O)cc1)=N/O)/C(Cc1ccc(O)cc1)=N/O	Active	80%	Active	Active	inactive	caspase 3 activation (U-937 [3]): 30%
O=C(NCCSSCCNC(=O)/C(Cc1ccccc1)=N/O)/C(Cc1ccccc1)=N/O	Active	80%	Active	Active	inactive	caspase 3 activation (U-937 [3]): 30%
O=C(NCCSSCCNC(=O)/C(Cc1cccc(O)c1)=N/O)/C(Cc1cccc(O)c1)=N/O	Active	80%	Active	Active	inactive	caspase 3 activation (U-937 [3]): 30%
O=C(NCCSSCCNC(=O)/C(Cc1ccc(O)c(Cl)c1)=N/O)/C(Cc1ccc(O)c(Cl)c1)=N/O	Active	80%	Active	Active	inactive	caspase 3 activation (U-937 [3]): 30%
O=C(NCCCCCSSCCCCCNC(=O)/C(Cc1ccc(O)c(Br)c1)=N/O)/C(Cc1ccc(O)c(Br)c1)=N/O	inactive	–	–	–	–	–
O=C(NCCCCCCSSCCCCCCNC(=O)/C(Cc1ccc(O)c(Br)c1)=N/O)/C(Cc1ccc(O)c(Br)c1)=N/O	inactive	–	–	–	–	–
O=C(NCCCSSCCCNC(=O)/C(Cc1ccc(O)c(Br)c1)=N/O)/C(Cc1ccc(O)c(Br)c1)=N/O	inactive	–	–	–	–	–
O=C(NCCO)/C(Cc1ccc(O)c(Br)c1)=N/O	inactive	–	–	–	–	–
O=C(NCCSSCCNC(=O)/C(Cc1cc(Br)c(O)c(Br)c1)=N/O)/C(Cc1cc(Br)c(O)c(Br)c1)=N/O	inactive	80%	Active	Active	inactive	Activity (U-937 [8]): inactive
Nc1ccccc1NC(=O)c1ccc(CNC(=O)OCc2cccnc2)cc1	–	Active	–	–	–	–
C=CC/C=C\C/C=C\CCCCCCCc1cccc(O)c1C(=O)O	–	–	–	–	Active	–
O=C1C=CC2(C=C1Br)CC(C(=O)NCCSSCCNC(=O)C1=NOC3(C=CC(=O)C(Br)=C3)C1)=NO2 (stereo not given)	inactive	–	–	–	–	Activity (U-937 [12]): Active; Activity (U-937 [13]): inactive; Activity (U-937 [14]): inactive; Activity (U-937 [15]): inactive; Activity (U-937 [3]): Active
